Measured values: ChEMBL document CHEMBL4732136, “Synthesis, Tumor Specificity, and Photosensitizing Efficacy of Erlotinib-Conjugated Chlorins and Bacteriochlorins: Identification of a Highly Effective Candidate for Photodynamic Therapy of Cancer” (J Med Chem, 2021)

Key:
[1] = Drug uptake in tumor of SCID mouse xenografted with human UMUC3 cells at 0.25 micromol/kg, iv pretreated with compound followed by light irradiation at a dose of 135 J/cm2 and 75 mW/cm2 measured after 2 to 8 hrs by IVIS analysis; type: ADME, organism-based, Neoplasm; conditions: in vivo, time 2-8 hrs, dose 0.25 µmol/kg
Procedure, shortened: (§1)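 Female SCID mice with UMUC3 flank/shoulder tumors, 3 per group. PS in 1% Tween80/5% dextrose given iv at 0.47, 0.25 or 0.125 μmol/kg. Whole-body fluorescence imaging by IVIS at several times after injection; average radiant efficiency measured in tumor, liver and skin.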

[2] = Drug uptake in liver of SCID mouse xenografted with FaDu cells at 0.47 to 0.125 micromol/kg, iv pretreated with compound followed by light irradiation at a dose of 135 J/cm2 and 75 mW/cm2 and measured at 24 hrs by IVIS analysis; type: ADME, organism-based; conditions: in vivo, dose 0.47-0.125 µmol/kg
Procedure, shortened: (§2)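 Female SCID mice bearing FaDu tumors 4–5 mm in diameter, 3 per group. PS in 1% Tween80/5% dextrose given iv at 0.47, 0.25 or 0.125 μmol/kg. IVIS whole-body fluorescence imaged at several time points; average radiant efficiency measured in tumor, liver and skin.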

[3] = Drug uptake in skin of SCID mouse xenografted with human UMUC3 cells at 0.25 micromol/kg, iv pretreated with compound followed by light irradiation at a dose of 135 J/cm2 and 75 mW/cm2 measured after 2 to 8 hrs by IVIS analysis; type: ADME, organism-based, Skin of body; conditions: in vivo, time 2-8 hrs, dose 0.25 µmol/kg; procedure, shortened: as §1
[4] = Drug uptake in skin of SCID mouse xenografted with FaDu cells at 0.47 to 0.125 micromol/kg, iv pretreated with compound followed by light irradiation at a dose of 135 J/cm2 and 75 mW/cm2 and measured at 24 hrs by IVIS analysis; type: ADME, organism-based, Skin of body; conditions: in vivo, dose 0.47-0.125 µmol/kg; procedure, shortened: as §2
[5] = test system: HN-85-1-3; experiment: Photodynamic therapy in human HN-85-1-3 cells assessed as degradation of EGFR treated with compound followed by diode laser irradiation at 3 J/cm2 by immunoblot analysis; type: functional, cell-based
Procedure, shortened: (§3)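 Primary HN-85-1-3 tumor epithelial cells loaded with graded PS doses; uptake quantified by fluorescence before light. Dishes irradiated at 37°C with 665 nm diode laser, 6 mW/cm², 3 J/cm² total. Cells lysed in RIPA immediately after light; STAT3 crosslinking and EGFR analysed by SDS-PAGE immunoblot.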

[6] = Drug uptake in human HN-166 cells assessed as increase in drug retention retention at 3 uM in medium with 10% FBS incubated for 5 hrs followed by 40 hrs chase period by inverted fluorescence microscopic analysis; type: ADME, cell-based; conditions: hn-166, 5 h
Procedure, shortened: (§4)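 Five-day co-cultures of HN-143 tumor epithelial cells and HN-166 tumor fibroblasts, both primary head & neck tumor cultures grown on collagen-1 under selective media. PS in 10% FBS medium for 5 h, then 40 h chase without PS. Phase-contrast and fluorescence images taken at 100X with 500 ms exposure; signal normalized to recording time and cell number.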

[7] = test system: FaDu; experiment: Photodynamic antitumor activity against human FaDu cels xenografted in SCID mouse assessed as cure rate at 0.47 micromol/kg, iv pretreated with compound followed by light irradiation at a dose of 135 J/cm2 and 75 mW/cm2 and measured at 24 hrs post dose relative to control; type: functional; conditions: dose 0.47 µmol/kg
Procedure, shortened: (§5)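 FaDu-bearing female SCID mice (5 per group per experiment) given iv PS at 0.47, 0.25 or 0.125 μmol/kg in Tween80/dextrose. Tumors irradiated 24 h post-injection at 665 nm, 135 J/cm², 75 mW/cm². Tumor growth measured daily for 60 days, with euthanasia above 400 mm³. Cure taken as tumor-free at day 60; survival analysed by log-rank test.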

[8] = test system: FaDu; experiment: Photosensitizing activity in human FaDu cells assessed as reduction in cell viability pretreated with compound for 24 hrs followed by light irradiation at 1 J/cm2 and measured after 48 hrs by MTT assay; type: functional, cell-based; conditions: light or radiation study
Procedure, shortened: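 Cells seeded at 0.01–0.05 x 10⁶ cells/ml; PS added 24 h after plating, top dose 1600 nM with 2-fold serial dilutions. Plates given 0 or 1 J/cm² light. MTT added 48 h later, formazan dissolved in DMSO, absorbance at 570 nm; IC50 from curve fitting.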

[9] = Photosensitizing activity in human HN-85-1-3 cells assessed as induction of STAT3 cross-linking pretreated with compound followed by diode laser irradiation at 3 J/cm2 by immunoblot analysis (reference value: 0 %); type: functional; procedure, shortened: as §3
[10] = Drug uptake in liver of SCID mouse xenografted with human UMUC3 cells at 0.25 micromol/kg, iv pretreated with compound followed by light irradiation at a dose of 135 J/cm2 and 75 mW/cm2 measured after 2 to 8 hrs by IVIS analysis; type: ADME, organism-based; conditions: in vivo, time 2-8 hrs, dose 0.25 µmol/kg; procedure, shortened: as §1
[11] = Drug uptake in skin of iv dosed SCID mouse xenografted with UMUC3 cells by fluorescence imaging analysis; conditions: in vivo
[12] = Drug uptake in human CFSE-stained HN-121 cells assessed as increase in drug retention at 1.6 uM in medium with 10% FBS followed by 48 hrs chase period by inverted fluorescence microscopic analysis; type: ADME, cell-based; conditions: hn-121, 48 h
[13] = Drug uptake in human HN-143 cells assessed as increase in drug retention retention at 3 uM in medium with 10% FBS incubated for 5 hrs followed by 40 hrs chase period by inverted fluorescence microscopic analysis; type: ADME, cell-based; conditions: hn-143, 5 h; procedure, shortened: as §4
[14] = Drug uptake in human HN-85-1-3 cells assessed as photoreactivation by measuring fluorescence when irradiated with diode laser at 3J/cm2 by inverted fluorescence microscopic analysis (reference value: 0 FU); type: cell-based; procedure, shortened: as §3
[15] = Drug uptake in skin of SCID mouse xenografted with human UMUC3 cells at 0.125 micromol/kg, iv pretreated with compound followed by light irradiation at a dose of 135 J/cm2 and 75 mW/cm2 measured after 2 to 24 hrs by IVIS analysis; type: ADME, organism-based, Skin of body; conditions: in vivo, time 2-24 hrs, dose 0.125 µmol/kg; procedure, shortened: as §1
[16] = Drug uptake in tumor of SCID mouse xenografted with human UMUC3 cells at 0.125 micromol/kg, iv pretreated with compound followed by light irradiation at a dose of 135 J/cm2 and 75 mW/cm2 measured after 2 to 24 hrs by IVIS analysis; type: ADME, organism-based, Neoplasm; conditions: in vivo, time 2-24 hrs, dose 0.125 µmol/kg; procedure, shortened: as §1
[17] = test system: FaDu; experiment: Photodynamic antitumor activity against human FaDu cells xenografted in SCID mouse assessed as cure rate at 0.125 micromol/kg, iv pretreated with compound followed by light irradiation at a dose of 135 J/cm2 and 75 mW/cm2 measured for 60 days post dose relative to control; type: functional; conditions: dose 0.125 µmol/kg; time 60 day; procedure, shortened: as §5
[18] = test system: UMUC3; experiment: Photosensitizing activity in human UMUC3 cells assessed as reduction in cell viability pretreated with compound for 24 hrs followed by light irradiation at 1 J/cm2 and measured after 48 hrs by MTT assay; type: functional, cell-based; conditions: UMUC3, light or radiation study
Procedure, shortened: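 Cells plated 0.01x10⁶ to 0.05x10⁶ cells/ml and allowed to adhere 24 h before photosensitizer was added, top dose 1600 nM with 2-fold serial dilutions. Plates received no light (0 J/cm²) or 1 J/cm² at 565 mW, 15 cm spot. After 48 h, MTT added for 3 h, formazan solubilized in DMSO and read at 570 nm; IC₅₀ fitted from dose-response.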

- Drug uptake [1]: Active
- Drug uptake [2]: Active
- Drug uptake [3]: Active
- Drug uptake [4]: Active
- Drug uptake [6]: Active
- Drug uptake [10]: Active
- Drug uptake [11]: Active
- Drug uptake [12]: Active
- Drug uptake [13]: Active
- Activity [14]: 9 FU
- Drug uptake [15]: Active
- Drug uptake [16]: Active
SMILES: CCC1=C(C)c2cc3[nH]c(cc4nc(c5c6[nH]c(cc1n2)c(C)c6C(=O)C5)[C@@H](CCC(=O)OC)[C@@H]4C)c(C)c3C(C)OCc1cccc(C#Cc2cccc(Nc3ncnc4cc(OCCOC)c(OCCOC)cc34)c2)c1 (stereo partly drawn)
- Activity [5]: Dose-dependent effect
- Activity [7]: 92%
- IC50 [8]: 35.5 nM
- Activity [9]: 0.5%
- Activity [17]: 0%
- IC50 [18]: 59.4 nM
